Laboratory results published in ChEMBL document CHEMBL5625173, “Antimycobacterial pyridine carboxamides: From design to in vivo activity” (Eur J Med Chem, 2023).
Converted amounts (≈) assume the structure as drawn. The source made the active and inactive calls. The rule behind the calls is not given here.

Legend:
[1] = test system: Mycobacterium tuberculosis; assay: Antimycobacterial activity against Mycobacterium tuberculosis H37Rv infected in mouse assessed as reduction in colony formation in lungs at 50 mg/kg administered for 28 days; type: functional, organism-based; details: time 28.0 day
How it was run: (§1)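 Mice infected intranasally with Mtb H37Rv; infection allowed to develop four weeks. Then dosed for 28 days with sodium salt forms as water solution by gastric tube. Lung and spleen CFU determined and compared with untreated control group.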

[2] = test system: Mycobacterium tuberculosis; assay: Antimycobacterial activity against Mycobacterium tuberculosis H37Rv assessed as change in trehalose dimycolates production at 1.5 to 6 ug/ml incubated for 24 hrs in presence of 14C acetate by TLC analysis; type: functional, organism-based; details: dose 1.5-6 µg/ml
How it was run: (§2)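 Mtb H37Rv cultures exposed to 0, 1.5, 3 or 6 μg/ml compound or its sodium salt for 24 h. 14C acetate then added and cells grown a further 24 h. Lipids and mycolic acids extracted; fatty acids derivatized to methyl esters. Separated by TLC on standard or AgNO3-impregnated plates in Solvent IV and visualized by autoradiography.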

[3] = test system: Mycobacterium tuberculosis; assay: Antimycobacterial activity against Mycobacterium tuberculosis H37Rv assessed as decreased synthesis of methoxy-mycolic acid at 1.5 to 6 ug/ml incubated for 24 hrs in presence of 14C acetate by TLC analysis; type: functional, organism-based; details: dose 1.5-6 µg/ml; how it was run: as §2
[4] = test system: Mycobacterium tuberculosis; assay: Antimycobacterial activity against Mycobacterium tuberculosis H37Rv at 1 times MIC measured after 15 days in presence of methionine by alamar blue staining based microplate analysis; type: functional, organism-based; details: time 15.0 day
[5] = test system: Mycobacterium tuberculosis; assay: Antimycobacterial activity against Mycobacterium tuberculosis H37Rv assessed as change in phospholipid production at 1.5 to 6 ug/ml incubated for 24 hrs in presence of 14C acetate by TLC analysis; type: functional, organism-based; details: dose 1.5-6 µg/ml; how it was run: as §2
[6] = test system: Mycobacterium tuberculosis; assay: Antimycobacterial activity against Mycobacterium tuberculosis H37Rv assessed as decreased synthesis of cyclopropyl-mycolic acid at 1.5 to 6 ug/ml incubated for 24 hrs in presence of 14C acetate by TLC analysis; type: functional, organism-based; details: dose 1.5-6 µg/ml; how it was run: as §2
[7] = test system: Mycobacterium tuberculosis; assay: Antimycobacterial activity against Mycobacterium tuberculosis H37Rv assessed as decreased synthesis of tri-acylglyerols at 1.5 to 6 ug/ml incubated for 24 hrs in presence of 14C acetate by TLC analysis; type: functional, organism-based; details: dose 1.5-6 µg/ml; how it was run: as §2
[8] = test system: Mycobacterium tuberculosis; assay: Antimycobacterial activity against Mycobacterium tuberculosis H37Rv assessed as change in trehalose monomycolates production at 1.5 to 6 ug/ml incubated for 24 hrs in presence of 14C acetate by TLC analysis; type: functional, organism-based; details: dose 1.5-6 µg/ml; how it was run: as §2
[9] = test system: Mycobacterium tuberculosis; assay: Antimycobacterial activity against Mycobacterium tuberculosis H37Rv infected in mouse assessed as reduction in colony formation in spleen at 50 mg/kg administered for 28 days; type: functional, organism-based; details: time 28.0 day; how it was run: as §1
[10] = test system: Mycobacterium tuberculosis; assay: Antimycobacterial activity against Mycobacterium tuberculosis MAT1 by alamar blue staining based microplate analysis; type: functional
[11] = Metabolic stability in human liver microsomes assessed as half life at 3 uM incubated for 45 mins by HPLC-MS analysis; type: ADME, Microsome
How it was run: (§3)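 Ammonium salt or lactone, 3 μM, incubated with human liver microsomes at physiological pH; reactions stopped at 0, 5, 15, 30 and 45 min and analysed by HPLC-MS; k, t1/2 and intrinsic clearance calculated from the HPLC-MS records.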

[12] = Metabolic stability in human liver microsomes assessed as intrinsic clearance at 3 uM incubated for 45 mins by HPLC analysis; type: ADME, Microsome; details: read-out: CLH; how it was run: as §3
[13] = Drug metabolism in human liver microsomes assessed as M1 metabolite formation at 90 uM incubated for 3 hrs; type: ADME, Microsome
How it was run: (§4)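 Phase I metabolite identification: ammonium salt of the compound (for solubility) or its lactone, 90 μM, incubated with human liver microsomes for 3 h; metabolites detected by HPLC-MS, positive ion mode, by m/z.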

[14] = test system: Mycobacterium tuberculosis; assay: Antimycobacterial activity against Mycobacterium tuberculosis H37Ra by alamar blue staining based microplate analysis; type: functional
How it was run: (§5)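 Microplate Alamar Blue assay. MIC values read at pH 6.6 (neutral). One acidic-pH test at pH 5.6 is footnoted separately.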

[15] = Drug metabolism in human liver microsomes assessed as M3 metabolite formation at 90 uM incubated for 3 hrs; type: ADME, Microsome; how it was run: as §4
[16] = test system: Mycobacterium tuberculosis; assay: Antimycobacterial activity against Mycobacterium tuberculosis H37Rv by alamar blue staining based microplate analysis; type: functional; how it was run: as §5
[17] = test system: Mycolicibacterium aurum; assay: Antimycobacterial activity against Mycobacterium aurum by alamar blue staining based microplate analysis; type: functional
How it was run: (§6)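 Microplate Alamar Blue assay, one of six mycobacterial strains tested (Mtb H37Rv, Mtb H37Ra, M. kansasii, M. avium, M. smegmatis, M. aurum); value reported as MIC.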

[18] = Selectivity index, ratio of IC50 for cytotoxicity against human HepG2 cells to MIC for antimycobacterial activity against Mycobacterium tuberculosis H37Rv; type: toxicity, cell-based; details: read-out: Selectivity Index
[19] = Drug metabolism in human liver microsomes assessed as M2 metabolite formation at 90 uM incubated for 3 hrs; type: ADME, Microsome; how it was run: as §4
[20] = test system: Mycobacterium kansasii; assay: Antimycobacterial activity against Mycobacterium kansasii by alamar blue staining based microplate analysis; type: functional; how it was run: as §6
[21] = test system: Mycobacterium avium; assay: Antimycobacterial activity against Mycobacterium avium by alamar blue staining based microplate analysis; type: functional; how it was run: as §5
[22] = test system: Mycolicibacterium smegmatis; assay: Antimycobacterial activity against Mycobacterium smegmatis by alamar blue staining based microplate analysis; type: functional; how it was run: as §6
[23] = Cytotoxicity against human HepG2 cells assessed as inhibition of cell viability; type: toxicity, cell-based
[24] = test system: Mycobacterium tuberculosis; assay: Antimycobacterial activity against Mycobacterium tuberculosis IZAK by alamar blue staining based microplate analysis; type: functional
[25] = test system: Mycobacterium tuberculosis; assay: Antimycobacterial activity against Mycobacterium tuberculosis H37Rv at 40 times MIC measured after 15 days in presence of methionine by alamar blue staining based microplate analysis; type: functional, organism-based; details: time 15.0 day

O=C(Nc1ccc(C(=O)O)c(O)c1)c1ccc2ccccc2n1
Activity [1]: inactive | Activity [2]: inactive | Activity [3]: Active | Activity [4]: inactive | Activity [5]: inactive | Activity [6]: Active | Activity [7]: Active | Activity [8]: inactive | Activity [9]: Active

O=C(Nc1ccc2c(c1)OCOC2=O)c1ccc2ccccc2n1
MIC [10]: 50 µg/mL (≈ 156 µM) | half-life at 3 µM [11]: 11 min | microsomal CLint at 3 µM [12]: 122 µL/min/mg | Drug metabolism [13]: Metabolite_Detected | MIC [14]: 1.98 µg/mL (≈ 6.18 µM) | Drug metabolism [15]: Metabolite_Detected | MIC [16]: 1.56 µg/mL (≈ 4.87 µM) | MIC [17]: ≥ 250 µg/mL | selectivity ratio [18]: > 5.1 | Drug metabolism [19]: Metabolite_Detected | MIC [20]: > 100 µg/mL | MIC [21]: > 100 µg/mL | MIC [22]: ≥ 250 µg/mL | IC50 [23]: > 25 µM | MIC [24]: 50 µg/mL (≈ 156 µM)

Nc1ccc(C(=O)O)c(O)c1 [AMINOSALICYLIC ACID]
MIC [14]: 0.25 µg/mL (≈ 1.63 µM) | MIC [16]: 3.13 µg/mL (≈ 20.4 µM) | MIC [17]: 250 µg/mL (≈ 1630 µM) | selectivity ratio [18]: 62.1 | Activity [25]: inactive | MIC [21]: 3.13 µg/mL (≈ 20.4 µM) | MIC [22]: 500 µg/mL (≈ 3270 µM) | IC50 [23]: > 1270 µM
